Assay results published in ChEMBL document CHEMBL1629527, “In vitro antifungal activities of bis(alkylpyridinium)alkane compounds against pathogenic yeasts and molds” (Antimicrob Agents Chemother, 2010).

Columns and labels:
Aspergillus fumigatus [1] = test: Antifungal activity against Aspergillus fumigatus ATCC 204305 after 24 to 72 hrs by broth microdilution method; assay type: functional
Summary of the method: (§1)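 Broth microdilution MIC per CLSI M27-A3 (yeasts) or M38-A2 (molds). RPMI 1640 with L-glutamine, without bicarbonate, buffered to pH 7.0 with 0.165 M MOPS. Final test range for the compounds was 0.175–87.5 μM. Incubation at 35°C with visual reading at 24–72 h. MIC was the lowest concentration giving 100% inhibition versus the growth control (azoles 50% or 100%, by organism). Each isolate was run in duplicate in two independent experiments.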

Pichia kudriavzevii [2] = test: Antifungal activity against Candida krusei […] after 48 to 72 hrs; assay type: functional
Summary of the method: (§2)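 MFC: after the MIC read, 30-μl aliquots from each well without visible growth were plated onto Sabouraud dextrose agar and incubated at 35°C. Reading was at 48–72 h for yeasts and up to 7 days for molds. MFC was the lowest concentration with no colonies.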

[3] = tested on: Cryptococcus gattii species complex; test: Antifungal activity against Cryptococcus gattii after 48 to 72 hrs; assay type: functional, Cryptococcus bacillisporus; conditions: for MFC: Cryptococcus gattii species complex; summary of the method: as §2
Nakaseomyces glabratus [4] = test: Antifungal activity against Candida glabrata after 48 to 72 hrs; assay type: functional; conditions: for MFC: Nakaseomyces glabratus; summary of the method: as §2
Candida tropicalis [5] = test: Antifungal activity against Candida tropicalis after 48 to 72 hrs; assay type: functional; conditions: for MFC: Candida tropicalis; summary of the method: as §2
[6] = Antifungal activity against Exophiala jeanselmei 03-200268 after 48 to 72 hrs; assay type: functional
Summary of the method: (§3)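 CLSI M38-A2 broth microdilution for molds in RPMI 1640 with L-glutamine and no bicarbonate, buffered with 0.165 M MOPS to pH 7.0. Compounds were dissolved in water and tested at 0.175–87.5 μM final, 35°C, up to 7 days. MIC was read visually as 100% inhibition versus growth control. For MFC, clear wells were plated on SDA and the lowest concentration with no colonies taken. Each isolate was run in duplicate, two independent experiments.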

Candida parapsilosis [7] = test: Antifungal activity against Candida parapsilosis ATCC 22019 after 48 to 72 hrs; assay type: functional; conditions: Lodderomyces parapsilosis; summary of the method: as §2
Candida parapsilosis [8] = test: Antifungal activity against Candida parapsilosis after 24 to 72 hrs by broth microdilution method; assay type: functional; conditions: Lodderomyces parapsilosis; summary of the method: as §1
Aspergillus terreus = test: Antifungal activity against Aspergillus terreus 05-202844 after 48 to 72 hrs; assay type: functional; summary of the method: as §2
Aspergillus flavus [9] = test: Antifungal activity against Aspergillus flavus ATCC 204304 after 48 to 72 hrs; assay type: functional; summary of the method: as §2
Clavispora lusitaniae = test: Antifungal activity against Candida lusitaniae after 48 to 72 hrs; assay type: functional; conditions: for MFC: Clavispora lusitaniae; summary of the method: as §2
Candida parapsilosis [10] = test: Antifungal activity against Candida parapsilosis ATCC 22019 after 24 to 72 hrs by broth microdilution method; assay type: functional; conditions: Lodderomyces parapsilosis; summary of the method: as §1
Lomentospora prolificans = test: Antifungal activity against Scedosporium prolificans 05-203060 after 48 to 72 hrs; assay type: functional; summary of the method: as §3
Scedosporium apiospermum = test: Antifungal activity against Scedosporium apiospermum 05-203100 after 24 to 72 hrs by broth microdilution method; assay type: functional
Summary of the method: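 Mold isolates subcultured on potato dextrose agar, then tested by CLSI M38-A2 broth microdilution in RPMI 1640 (L-glutamine, no bicarbonate) buffered to pH 7.0 with 0.165 M MOPS. Compounds were dissolved in water and tested at a final 0.175–87.5 μM. Plates were incubated at 35°C. MIC was read visually as the lowest concentration giving 100% inhibition versus the growth control. Each isolate was run in duplicate in two independent experiments.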

[11] = tested on: Cunninghamella bertholletiae; test: Antifungal activity against Cunninghamella bertholletiae 99-12187 after 24 to 72 hrs by broth microdilution method; assay type: functional; summary of the method: as §1
Candida dubliniensis = test: Antifungal activity against Candida dubliniensis after 48 to 72 hrs; assay type: functional; conditions: for MFC: Candida dubliniensis; summary of the method: as §2
Pichia kudriavzevii [12] = test: Antifungal activity against Candida krusei ATCC 6258 after 48 to 72 hrs; assay type: functional; summary of the method: as §2
Pichia kudriavzevii [13] = test: Antifungal activity against Candida krusei after 48 to 72 hrs; assay type: functional; conditions: for MFC: Pichia kudriavzevii; summary of the method: as §2
Pichia kudriavzevii [14] = test: Antifungal activity against Candida krusei ATCC 9258 after 24 to 72 hrs by broth microdilution method; assay type: functional; summary of the method: as §1
Cryptococcus neoformans = test: Antifungal activity against Cryptococcus neoformans after 48 to 72 hrs; assay type: functional; conditions: for MFC: Cryptococcus neoformans; summary of the method: as §2
Candida albicans [15] = test: Antifungal activity against Candida albicans ATCC 10231 after 24 to 72 hrs by broth microdilution method; assay type: functional; summary of the method: as §1
Aspergillus fumigatus [16] = test: Antifungal activity against Aspergillus fumigatus ATCC 204305 after 48 to 72 hrs; assay type: functional; summary of the method: as §3
Aspergillus fumigatus [17] = test: Antifungal activity against Aspergillus fumigatus 05-203114 after 48 to 72 hrs; assay type: functional; summary of the method: as §3
Candida parapsilosis [18] = test: Antifungal activity against Candida parapsilosis 04-202398 after 48 to 72 hrs; assay type: functional; conditions: Lodderomyces parapsilosis
Summary of the method: (§4)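 CLSI M27-A3 broth microdilution for yeasts in RPMI 1640 with L-glutamine and no bicarbonate, buffered with 0.165 M MOPS to pH 7.0. Compounds were dissolved in water and tested at 0.175–87.5 μM final, 35°C. MIC was read visually at 24–72 h as 100% inhibition versus growth control. For MFC, 30 μl from clear wells went onto SDA at 35°C for 48–72 h, reading the lowest concentration without colonies. Duplicates, two independent runs.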

[19] = tested on: Cunninghamella bertholletiae; test: Antifungal activity against Cunninghamella bertholletiae 99-12187 after 48 to 72 hrs; assay type: functional; conditions: in the assay text read “for up to 7 days” for “after 48 to 72 hrs”; summary of the method: as §2
Nakaseomyces glabratus [20] = test: Antifungal activity against Candida glabrata 04-202345 after 48 to 72 hrs; assay type: functional; summary of the method: as §2
Candida albicans [21] = test: Antifungal activity against Candida albicans ATCC 90028 after 48 to 72 hrs; assay type: functional; summary of the method: as §2
Candida tropicalis [22] = test: Antifungal activity against Candida tropicalis 04-202361 after 48 to 72 hrs; assay type: functional; summary of the method: as §4
Candida albicans [23] = test: Antifungal activity against Candida albicans ATCC 10231 after 48 to 72 hrs; assay type: functional; summary of the method: as §2
Exophiala spinifera = test: Antifungal activity against Exophiala spinifera 03-200803 after 48 to 72 hrs; assay type: functional; summary of the method: as §3
Aspergillus flavus [24] = test: Antifungal activity against Aspergillus flavus 05-203758 after 48 to 72 hrs; assay type: functional; summary of the method: as §3

Compound	MIC (Aspergillus fumigatus [1])	MFC50 [3]	MFC90 [3]	MFC [3]	MFC50 (Nakaseomyces glabratus [4])	MFC90 (Nakaseomyces glabratus [4])	MFC (Nakaseomyces glabratus [4])	MFC50 (Candida tropicalis [5])	MFC90 (Candida tropicalis [5])	MFC (Candida tropicalis [5])	MIC (Candida parapsilosis [8])	MIC50 (Candida parapsilosis [8])	MIC90 (Candida parapsilosis [8])	MFC50 (Clavispora lusitaniae)	MFC90 (Clavispora lusitaniae)	MFC (Clavispora lusitaniae)	MIC (Candida parapsilosis [10])	MIC (Scedosporium apiospermum)	MFC50 (Candida dubliniensis)	MFC90 (Candida dubliniensis)	further results
CCCCCc1cc[n+](CCCCCCCCCCCC[n+]2ccc(CCCCC)cc2)cc1.[Cl-].[Cl-]	47.3 µg/mL	1.48 µg/mL	1.48 µg/mL	0.75 µg/mL	1.48 µg/mL	1.48 µg/mL	0.38 µg/mL	0.75 µg/mL	0.75 µg/mL	0.38 µg/mL	> 47 µg/mL	> 47 µg/mL	> 47 µg/mL	1.48 µg/mL	1.48 µg/mL	0.75 µg/mL	0.74 µg/mL	2.96 µg/mL	0.75 µg/mL	1.48 µg/mL	MFC (Pichia kudriavzevii [2]): 11.8 µg/mL; MFC [6]: 2.96 µg/mL; MFC (Candida parapsilosis [7]): 1.48 µg/mL; MFC (Aspergillus terreus): 11.8 µg/mL; MFC (Aspergillus flavus [9]): 47.3 µg/mL; MFC (Lomentospora prolificans): 2.96 µg/mL; MIC [11]: 47.3 µg/mL; MFC (Candida dubliniensis): 0.75 µg/mL; MFC (Pichia kudriavzevii [12]): 11.8 µg/mL; MFC50 (Pichia kudriavzevii [13]): 2.96 µg/mL; MFC90 (Pichia kudriavzevii [13]): 5.91 µg/mL; MFC (Pichia kudriavzevii [13]): 0.38 µg/mL; MIC (Pichia kudriavzevii [14]): 5.9 µg/mL; MFC50 (Cryptococcus neoformans): 1.48 µg/mL; MFC90 (Cryptococcus neoformans): 47 µg/mL; MFC (Cryptococcus neoformans): 1.48 µg/mL; MIC (Candida albicans [15]): 1.48 µg/mL
CCCCCCc1cc[n+](CCCCCCCCCCCC[n+]2ccc(CCCCCC)cc2)cc1.[Cl-].[Cl-]	12.7 µg/mL	0.79 µg/mL	0.79 µg/mL	0.79 µg/mL	1.56 µg/mL	1.56 µg/mL	0.39 µg/mL	1.56 µg/mL	1.56 µg/mL	0.39 µg/mL	28.6 µg/mL	24.9 µg/mL	49.5 µg/mL	0.79 µg/mL	6.22 µg/mL	0.79 µg/mL	0.79 µg/mL	50.7 µg/mL	0.79 µg/mL	0.79 µg/mL	MFC (Aspergillus fumigatus [16]): 50.7 µg/mL; MFC (Aspergillus fumigatus [17]): 50.7 µg/mL; MFC (Candida parapsilosis [18]): 50.7 µg/mL; MFC (Aspergillus flavus [9]): 25.3 µg/mL; MIC [11]: 12.7 µg/mL; MFC (Candida dubliniensis): 0.79 µg/mL; MFC50 (Pichia kudriavzevii [13]): 1.56 µg/mL; MFC90 (Pichia kudriavzevii [13]): 3.11 µg/mL; MFC (Pichia kudriavzevii [13]): 0.79 µg/mL; MFC50 (Cryptococcus neoformans): 0.79 µg/mL; MFC90 (Cryptococcus neoformans): 12.45 µg/mL; MFC (Cryptococcus neoformans): 0.79 µg/mL; MIC (Candida albicans [15]): 0.79 µg/mL; MFC [19]: 25.3 µg/mL
C=CCCCc1cc[n+](CCCCCCCCCCCC[n+]2ccc(CCCC=C)cc2)cc1.[Cl-].[Cl-]	> 47.3 µg/mL	2.94 µg/mL	2.94 µg/mL	2.94 µg/mL	1.47 µg/mL	5.87 µg/mL	0.75 µg/mL	0.75 µg/mL	1.47 µg/mL	0.37 µg/mL	23.5 µg/mL	23.5 µg/mL	23.5 µg/mL	2.93 µg/mL	5.87 µg/mL	1.47 µg/mL	1.48 µg/mL	11.8 µg/mL	2.93 µg/mL	2.93 µg/mL	MFC (Candida parapsilosis [7]): 2.96 µg/mL; MFC (Nakaseomyces glabratus [20]): 3 µg/mL; MIC [11]: > 47.3 µg/mL; MFC (Candida dubliniensis): 1.47 µg/mL; MFC (Pichia kudriavzevii [12]): 11.8 µg/mL; MFC50 (Pichia kudriavzevii [13]): 5.87 µg/mL; MFC90 (Pichia kudriavzevii [13]): 11.74 µg/mL; MFC (Pichia kudriavzevii [13]): 0.75 µg/mL; MIC (Pichia kudriavzevii [14]): 11.8 µg/mL; MFC50 (Cryptococcus neoformans): 5.87 µg/mL; MFC90 (Cryptococcus neoformans): 11.74 µg/mL; MFC (Cryptococcus neoformans): 2.94 µg/mL; MFC (Candida albicans [21]): 2.96 µg/mL; MFC (Candida tropicalis [22]): 5.9 µg/mL; MFC (Candida albicans [23]): 5.9 µg/mL; MIC (Candida albicans [15]): 1.48 µg/mL
CCCCCc1cc[n+](CCCCCCCCCCCC[n+]2ccc(CCCCC)c(C)c2)cc1C.[Cl-].[Cl-]	25.3 µg/mL	0.79 µg/mL	0.79 µg/mL	0.79 µg/mL	0.79 µg/mL	1.56 µg/mL	0.39 µg/mL	0.79 µg/mL	1.56 µg/mL	0.39 µg/mL	30.6 µg/mL	24.9 µg/mL	49.5 µg/mL	3.11 µg/mL	6.22 µg/mL	1.56 µg/mL	0.79 µg/mL	6.3 µg/mL	0.79 µg/mL	1.56 µg/mL	MFC (Exophiala spinifera): 1.58 µg/mL; MFC (Aspergillus fumigatus [16]): 50.7 µg/mL; MFC (Candida parapsilosis [18]): 50.7 µg/mL; MFC (Aspergillus flavus [9]): 25.3 µg/mL; MFC (Nakaseomyces glabratus [20]): 3.2 µg/mL; MFC (Lomentospora prolificans): 6.83 µg/mL; MFC (Aspergillus flavus [24]): 50.7 µg/mL; MFC (Candida dubliniensis): 0.79 µg/mL; MFC50 (Pichia kudriavzevii [13]): 6.22 µg/mL; MFC90 (Pichia kudriavzevii [13]): 6.22 µg/mL; MFC (Pichia kudriavzevii [13]): 0.79 µg/mL; MFC50 (Cryptococcus neoformans): 0.79 µg/mL; MFC90 (Cryptococcus neoformans): 12.45 µg/mL; MFC (Cryptococcus neoformans): 0.79 µg/mL; MFC (Candida tropicalis [22]): 1.58 µg/mL; MIC (Candida albicans [15]): 1.58 µg/mL
